What was measured:
[1] = molecular target: T1, 3-hydroxy-3-methylglutaryl-coenzyme A reductase (Rattus norvegicus, UniProt P51639); assay: Inhibitory activity against washed rat liver microsomal HMG-CoA reductase (HMGR)
T1 sequence (P51639 whole entry): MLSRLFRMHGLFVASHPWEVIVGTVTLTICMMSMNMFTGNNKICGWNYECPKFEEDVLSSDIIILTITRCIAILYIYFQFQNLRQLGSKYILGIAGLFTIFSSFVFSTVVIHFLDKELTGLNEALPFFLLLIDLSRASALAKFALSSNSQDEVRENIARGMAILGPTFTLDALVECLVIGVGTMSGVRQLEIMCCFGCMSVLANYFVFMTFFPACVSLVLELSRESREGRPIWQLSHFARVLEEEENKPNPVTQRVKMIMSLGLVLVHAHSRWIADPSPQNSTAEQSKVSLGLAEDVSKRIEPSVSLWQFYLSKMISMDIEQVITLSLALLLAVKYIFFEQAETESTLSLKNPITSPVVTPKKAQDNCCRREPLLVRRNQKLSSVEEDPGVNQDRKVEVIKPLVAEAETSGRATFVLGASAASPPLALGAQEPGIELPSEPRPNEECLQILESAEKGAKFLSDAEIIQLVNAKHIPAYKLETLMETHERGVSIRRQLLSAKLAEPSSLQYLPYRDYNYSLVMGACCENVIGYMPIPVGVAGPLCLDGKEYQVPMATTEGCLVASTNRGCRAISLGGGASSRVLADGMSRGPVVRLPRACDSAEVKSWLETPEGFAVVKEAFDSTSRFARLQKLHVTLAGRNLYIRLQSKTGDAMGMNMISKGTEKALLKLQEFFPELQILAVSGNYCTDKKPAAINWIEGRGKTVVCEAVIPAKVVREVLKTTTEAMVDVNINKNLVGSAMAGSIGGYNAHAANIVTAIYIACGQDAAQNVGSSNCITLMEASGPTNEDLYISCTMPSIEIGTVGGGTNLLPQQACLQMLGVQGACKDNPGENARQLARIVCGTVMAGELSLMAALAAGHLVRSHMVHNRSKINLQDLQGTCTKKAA
How it was run: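 Male Wistar rats (100–120 g) on reversed light cycle, killed at 0800 h; washed liver microsomes (10000g then 105000g spins, 4 °C) in buffer A (50 mM K phosphate pH 7.4, 250 mM NaCl, 10 mM EDTA, 1 mM DTT). Enzyme+inhibitor preincubated 10 min 37 °C; NADPH-regenerating system plus [3-14C]HMG-CoA added; HCl stop, lactonization, anion-exchange isolation of [14C]mevalonate, scintillation. Five concentrations, duplicate, ≥2 occasions; pravastatin reference.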

[2] = Partition coefficient (logD7.4); type: physicochemical; settings: octanol/water, pH 7.4
How it was run: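 log D by HPLC in n-octanol–water: compound dissolved in pH 7.4 aqueous borax-phosphate buffer saturated with n-octanol, eluted through a column of n-octanol physically bonded to fractionated hyflosuperpel.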

HepG2 = assay: Tested for ability to inhibit the incorporation of [14C]- acetate in to cholesterol in HepG2 cells; type: functional, cell-based; settings: Homo sapiens
How it was run: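 HepG2 cells in MEM + 10% fetal calf serum to 80% confluency, switched to serum-free MEM; inhibitor and sodium [14C]acetate added together, 3 h. Saponified, petroleum ether extract; [14C]cholesterol separated by reverse-phase HPLC and measured by radioactivity flow monitor. At least five concentrations, triplicate, run twice; lovastatin standard.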

IC50 [1] | logD [2] | IC50 (HepG2) | Structure (SMILES)
700 nM |  |  | CC(C)c1nc(-c2ccc(F)cc2)c(-c2ccc(F)cc2)n1/C=C/[C@H](O)C[C@H](O)CC(=O)O
750 nM |  |  | Cc1ccc(-c2c(-c3ccc(F)cc3)nc(C(F)(F)F)n2CC[C@@H](O)C[C@@H](O)CC(=O)O)cc1
7 nM |  |  | CC(C)(C)c1nc(-c2ccc(F)cc2)c(-c2ccc(F)cc2)n1/C=C/[C@@H](O)C[C@@H](O)CC(=O)O
2000 nM |  |  | CC(C)c1nc(-c2ccc(F)cc2)c(-c2ccc(F)cc2)n1/C=C/[C@H](O)C[C@@H](O)CC(=O)O
418 nM |  |  | COc1ccc(-c2c(-c3ccc(F)cc3)nc(C(F)(F)F)n2CC[C@@H](O)C[C@@H](O)CC(=O)O)cc1
135 nM |  |  | COc1cccc(-c2c(-c3ccc(F)cc3)nc(C(F)(F)F)n2CC[C@@H](O)C[C@@H](O)CC(=O)O)c1
24 nM |  |  | Cc1cc(C)cc(-c2nc(C(F)(F)F)n(CC[C@@H](O)C[C@@H](O)CC(=O)O)c2-c2ccc(F)cc2)c1
4 nM | 0.86 |  | Cc1cc(F)ccc1-c1c(-c2ccc(F)cc2)nc(C(C)C)n1/C=C/[C@@H](O)C[C@@H](O)CC(=O)O
1 nM | -0.43 |  | CC(C)c1nc(-c2cccnc2)c(-c2ccc(F)cc2)n1/C=C/[C@@H](O)C[C@@H](O)CC(=O)O
31 nM |  |  | O=C(O)C[C@H](O)C[C@H](O)CCn1c(C(F)(F)F)nc(-c2ccccc2)c1-c1ccc(F)cc1
41 nM |  |  | O=C(O)C[C@H](O)C[C@H](O)CCn1c(C(F)(F)F)nc(-c2ccc(F)cc2)c1-c1cccc(Cl)c1
316 nM |  |  | CC(C)c1nc(-c2ccc(F)cc2)c(-c2ccc(F)cc2)n1CC[C@@H](O)C[C@@H](O)CC(=O)O
43 nM |  |  | Cc1ccc(-c2nc(C(F)(F)F)n(CC[C@@H](O)C[C@@H](O)CC(=O)O)c2-c2ccc(F)cc2)cc1
> 1000 nM |  |  | O=C(O)C[C@H](O)C[C@H](O)CCn1c(C(F)(F)F)nc(-c2ccc(F)cc2)c1-c1ccc(C(F)(F)F)cc1
1 nM |  | 2.5 nM | CC(C)c1nc(-c2ccc(F)cc2)c(-c2ccc(F)cc2)n1/C=C/[C@@H](O)C[C@@H](O)CC(=O)O [listing 1 of 2 here]
68 nM |  |  | COc1ccc(-c2nc(C(F)(F)F)n(CC[C@@H](O)C[C@@H](O)CC(=O)O)c2-c2ccc(F)cc2)cc1
64 nM |  |  | O=C(O)C[C@H](O)C[C@H](O)CCn1c(C(F)(F)F)nc(-c2cccs2)c1-c1ccc(F)cc1
> 100 nM |  |  | Cc1nc(-c2ccc(F)cc2)c(-c2ccc(F)cc2)n1/C=C/[C@@H](O)C[C@@H](O)CC(=O)O
1 nM | 0.83 |  | CC(C)c1c(-c2ccc(F)cc2)nc(-c2ccc(F)cc2)n1/C=C/[C@@H](O)C[C@@H](O)CC(=O)O
100 nM |  |  | CCc1cc(-c2c(-c3ccc(F)cc3)nc(C(C)C)n2/C=C/[C@@H](O)C[C@@H](O)CC(=O)O)cc(CC)c1F
8 nM |  |  | CC(C)c1nc(-c2ccc(F)cc2)c(-c2cccc(Cl)c2)n1/C=C/[C@@H](O)C[C@@H](O)CC(=O)O
13 nM | 0.73 | 15.8 nM | O=C(O)C[C@H](O)C[C@H](O)/C=C/n1c(C(F)(F)F)nc(-c2ccc(F)cc2)c1-c1ccc(F)cc1

IC50 [1] | logD [2] | IC50 (HepG2) | Structure (SMILES)
30 nM |  |  | Cc1cc(-c2c(-c3ccc(F)cc3)nc(C(C)C)n2/C=C/[C@@H](O)C[C@@H](O)CC(=O)O)cc(C)c1F
200 nM |  |  | O=C(O)C[C@H](O)C[C@H](O)CCn1c(C(F)(F)F)nc(-c2ccc(C(F)(F)F)cc2)c1-c1ccc(F)cc1
> 1000 nM |  |  | O=C(O)C[C@H](O)C[C@H](O)CCn1c(C(F)(F)F)nc(-c2ccc(F)cc2)c1-c1cccnc1
20 nM |  |  | COc1cccc(-c2nc(C(F)(F)F)n(CC[C@@H](O)C[C@@H](O)CC(=O)O)c2-c2ccc(F)cc2)c1
56 nM |  |  | Cc1cc(C)cc(-c2c(-c3ccc(F)cc3)nc(C(C)C)n2/C=C/[C@@H](O)C[C@@H](O)CC(=O)O)c1
2.6 nM |  |  | CC(C)c1nc(-c2ccccc2)n(-c2ccc(F)cc2)c1/C=C/[C@@H](O)C[C@@H](O)CC(=O)O
38 nM |  |  | O=C(O)C[C@H](O)C[C@H](O)CCn1c(C(F)(F)F)nc(-c2ccc(F)cc2)c1-c1ccc(F)cc1
3 nM | -0.05 |  | CNc1cccc(-c2nc(C(C)C)n(/C=C/[C@@H](O)C[C@@H](O)CC(=O)O)c2-c2ccc(F)cc2)c1
201 nM |  |  | O=C(O)C[C@H](O)C[C@H](O)CCn1c(C(F)(F)F)nc(-c2ccc(F)cc2)c1-c1ccccc1
31 nM |  |  | Cc1cc(-c2c(-c3ccc(F)cc3)nc(C(F)(F)F)n2CC[C@@H](O)C[C@@H](O)CC(=O)O)cc(C)c1F
17 nM |  |  | O=C(O)C[C@H](O)C[C@H](O)CCn1c(C(F)(F)F)nc(-c2cccc(Cl)c2)c1-c1ccc(F)cc1
2 nM | -0.6 |  | CC(C)c1nc(-c2cccc(S(C)(=O)=O)c2)c(-c2ccc(F)cc2)n1/C=C/[C@@H](O)C[C@@H](O)CC(=O)O
9 nM |  |  | CN(C)c1nc(-c2ccc(F)cc2)c(-c2ccc(F)cc2)n1/C=C/[C@@H](O)C[C@@H](O)CC(=O)O
215 nM |  |  | O=C(O)C[C@H](O)C[C@H](O)CCn1c(C(F)(F)F)nc(-c2ccc(F)cc2)c1-c1cccs1
74 nM |  |  | Cc1cccc(-c2c(-c3ccc(F)cc3)nc(C(F)(F)F)n2CC[C@@H](O)C[C@@H](O)CC(=O)O)c1
2 nM | 2.27 | 0.9 nM | Cc1cc(-c2nc(C(C)C)n(/C=C/[C@@H](O)C[C@@H](O)CC(=O)O)c2-c2ccc(F)cc2)cc(C)c1Cl
66 nM |  |  | O=C(O)C[C@H](O)C[C@H](O)CCn1c(C(F)(F)F)nc(-c2cccnc2)c1-c1ccc(F)cc1
38 nM |  |  | Cc1cc(C)cc(-c2c(-c3ccc(F)cc3)nc(C(F)(F)F)n2CC[C@@H](O)C[C@@H](O)CC(=O)O)c1
2 nM | 0.72 | 5.3 nM | CC(C)c1nc(-c2ccc(F)cc2)c(-c2ccc(F)cc2)n1/C=C/[C@@H](O)C[C@@H](O)CC(=O)O [listing 2 of 2 here]
32 nM |  |  | Cc1cc(-c2nc(C(F)(F)F)n(CC[C@@H](O)C[C@@H](O)CC(=O)O)c2-c2ccc(F)cc2)cc(C)c1F
22 nM |  |  | CC(C)c1nc(-c2ccc(F)cc2)c(-c2cc(Cl)cc(Cl)c2)n1/C=C/[C@@H](O)C[C@@H](O)CC(=O)O
29 nM |  |  | Cc1cccc(-c2nc(C(F)(F)F)n(CC[C@@H](O)C[C@@H](O)CC(=O)O)c2-c2ccc(F)cc2)c1
